The subject of experiment [1] is Fusarium oxysporum f. sp. lini. In words: Induction of delay in spore germination of Fusarium oxysporum f. sp. lini. The format is functional, organism-based. The method in brief:
(§1)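 Fayret liquid medium with compound in DMF at 0.58 mM dithiocarbamoyl equivalent, inoculated with glass-wool-filtered spores (hemocytometer count) from 10-day-old MEA culture to 104 spores mL-1; shaken at 90 tpm, 20 °C, 12 h photoperiod, 7 days; spore germination and hyphal morphology of treated versus untreated fungus examined by light microscopy.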

The subject of experiment [2] is Fusarium oxysporum f. sp. lini. In words: Antifungal activity against Fusarium oxysporum f. sp. lini assessed as inhibition of radial fungal growth at 0.58 mM after 6 days. The format is functional. The following applies: 144 h, read-out: GI. The method in brief: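 Mycelial plug (6 mm) cut from margin of 4-day-old MEA culture placed on MEA plates containing compound (DMF vehicle, ≤1% v/v final) at 0.58 mM dithiocarbamoyl equivalent; 20 °C, 12 h photoperiod; colony diameter read daily over 6 days; percent growth inhibition versus untreated culture; three replicates per treatment, two runs; two-sample t-test, P 0.01.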

Experiment [3] deals with Fusarium oxysporum f. sp. lini. In words: Induction of morphological alterations in Fusarium oxysporum f. sp. lini. The experiment is classed as functional, organism-based. The gist of the method:
as §1

The test system of experiment [4] is Fusarium oxysporum f. sp. lini. Description: Inhibition of spore germination of Fusarium oxysporum f. sp. lini. The format is functional, organism-based. The gist of the method: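 Liquid Fayret medium held N,N-dimethylformamide solutions at 0.58 mM equivalent of dithiocarbamoyl group. Spores were washed from a 10-day MEA culture, glass-wool filtered, counted by hemocytometer and seeded at 10^4 spores mL-1. Tubes were shaken at 90 tpm at 20 °C under a 12 h photoperiod for 7 days. Germination timing and hyphal morphology were assessed by light microscopy against untreated controls.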

Experiment [5] deals with Fusarium oxysporum f. sp. lini. Description: Antifungal activity against Fusarium oxysporum f. sp. lini assessed as inhibition of radial fungal growth at 100 ppm after 6 days. The experiment is classed as functional. The gist of the method:
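Radial growth on malt extract agar. Compounds dissolved in N,N-dimethylformamide (final ≤1% v/v) were mixed into molten MEA at 50 °C, giving 0.58 mM equivalent of dithiocarbamoyl group. A 6 mm plug from the margin of a 4-day MEA culture was placed on each plate. Plates were held at 20 °C under a 12 h photoperiod, with colony diameter read daily for 6 days. Two runs, three replicates each; two-sample t-test against untreated cultures.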

Calls of active or inactive are those of the source. The calls are words filed in the database; no cut-off is given here.

On to `CCN(CC)C(=S)SC[C@H](O)[C@H]1O[C@@H]2OC(C)(C)O[C@@H]2[C@H]1SC(=S)N(CC)CC`, for which the outcome in experiment [1] was Active. For the same compound, the inhibition of growth at 580 µM in experiment [2] came to 17%.
For `CCN(CC)C(=S)SC[C@H]1OC(O)[C@H](O)[C@@H](SC(=S)N(CC)CC)[C@@H]1O` (stereo not given in full), the result in experiment [1] and in experiment [3] was Active. In addition, in experiment [2], the inhibition of growth at 580 µM was 18%.
Regarding `CCN(CC)C(=S)S` [DITIOCARB SODIUM], the inhibition entry in experiment [4] is “Active”. For the same compound, the inhibition of growth at 100 ppm in experiment [5] (144 h, read-out: GI) was 18%.
On to `CCN(CC)C(=S)SCC(CSC(=S)N(CC)CC)OC(C)=O`, for which the inhibition of growth at 580 µM in experiment [2] is 12%.
`CCSC(=S)NCC(O)CNC(=S)SCC`: the result in experiment [1] and in experiment [3] was Active. The inhibition of growth at 580 µM in experiment [2] worked out at 27%.
In the case of `CCN(CC)C(=S)SCC(O)CO` (racemic), in experiment [2], the inhibition of growth at 580 µM stood at 10%.
As for `CCCCCCCC(=O)OC(CSC(=S)N(CC)CC)CSC(=S)N(CC)CC`, the inhibition of growth at 580 µM in experiment [2] stood at 7%.
Take `CCCC(=O)OC(CSC(=S)N(CC)CC)CSC(=S)N(CC)CC`: in experiment [2], the inhibition of growth at 580 µM was found to be 12%.
As to maneb, the inhibition result in experiment [4] was “Active”. The growth inhibition (GI) in experiment [5] is 12%.
On to `CCN(CC)C(=S)SCC(=O)CSC(=S)N(CC)CC`, for which, in experiment [2], the inhibition of growth at 580 µM worked out at 12%.
Consider `CCN(CC)C(=S)SCC(O)CSC(=S)N(CC)CC`, for which the result in experiment [1] and in experiment [3] was Active. Besides, in experiment [2], the inhibition of growth at 580 µM was 30%.

The values above are taken from ChEMBL document CHEMBL3045340, “Synthesis and antifungal activity of novel bisdithiocarbamate derivatives of carbohydrates against Fusarium oxysporum f. sp. lini” (2000).
